Source: ChEMBL document CHEMBL1147918, “Novel 5-substituted 1-pyrazolol analogues of ibotenic acid: synthesis and pharmacology at glutamate receptors” (Bioorg Med Chem, 2007)

Assays:
[1] = molecular target: T1, Metabotropic glutamate receptor 1 (Rattus norvegicus, UniProt P23385); test: Agonist activity at rat mGluR1a receptor expressed in CHO cells assessed as effect on intracellular calcium level; format: functional, cell-based
Method in brief: (§1)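 Means of at least three independent experiments, expressed as pEC50 or pKi ± SEM.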

[2] = molecular target: Metabotropic glutamate receptor 4 (Rattus norvegicus, UniProt P31423); test: Agonist activity at rat mGluR4 receptor expressed in CHO cells assessed as effect on intracellular cAMP level; format: functional, cell-based; method in brief: as §1
Sequence of Metabotropic glutamate receptor 4 (P31423 whole entry): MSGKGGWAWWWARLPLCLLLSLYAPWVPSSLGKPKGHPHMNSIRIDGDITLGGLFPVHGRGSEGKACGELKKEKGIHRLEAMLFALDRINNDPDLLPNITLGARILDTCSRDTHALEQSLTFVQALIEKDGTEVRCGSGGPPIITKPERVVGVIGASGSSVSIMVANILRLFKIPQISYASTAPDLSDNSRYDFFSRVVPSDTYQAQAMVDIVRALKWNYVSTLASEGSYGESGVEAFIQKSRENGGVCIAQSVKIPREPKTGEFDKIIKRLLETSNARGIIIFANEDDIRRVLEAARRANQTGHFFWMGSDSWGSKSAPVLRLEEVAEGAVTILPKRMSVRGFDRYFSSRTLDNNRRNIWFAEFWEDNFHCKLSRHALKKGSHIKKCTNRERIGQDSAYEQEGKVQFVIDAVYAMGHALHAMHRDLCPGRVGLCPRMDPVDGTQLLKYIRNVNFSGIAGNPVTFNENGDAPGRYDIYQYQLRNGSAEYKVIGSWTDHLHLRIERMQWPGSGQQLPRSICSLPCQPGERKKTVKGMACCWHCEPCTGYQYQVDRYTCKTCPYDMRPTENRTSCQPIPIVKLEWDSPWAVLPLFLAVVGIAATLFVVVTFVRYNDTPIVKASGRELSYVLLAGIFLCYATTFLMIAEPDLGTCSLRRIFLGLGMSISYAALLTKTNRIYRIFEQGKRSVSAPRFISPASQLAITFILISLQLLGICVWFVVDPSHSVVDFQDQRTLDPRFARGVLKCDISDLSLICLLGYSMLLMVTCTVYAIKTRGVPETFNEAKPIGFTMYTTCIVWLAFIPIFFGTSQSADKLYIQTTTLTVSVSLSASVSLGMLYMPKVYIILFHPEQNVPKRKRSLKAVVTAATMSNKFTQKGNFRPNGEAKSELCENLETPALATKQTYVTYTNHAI

[3] = molecular target: T2, Metabotropic glutamate receptor 2 (Rattus norvegicus, UniProt P31421); test: (§2) Agonist activity at rat mGluR2 receptor expressed in CHO cells assessed as effect on intracellular cAMP level; format: functional, cell-based; method in brief: as §1
T2 sequence (P31421 whole entry): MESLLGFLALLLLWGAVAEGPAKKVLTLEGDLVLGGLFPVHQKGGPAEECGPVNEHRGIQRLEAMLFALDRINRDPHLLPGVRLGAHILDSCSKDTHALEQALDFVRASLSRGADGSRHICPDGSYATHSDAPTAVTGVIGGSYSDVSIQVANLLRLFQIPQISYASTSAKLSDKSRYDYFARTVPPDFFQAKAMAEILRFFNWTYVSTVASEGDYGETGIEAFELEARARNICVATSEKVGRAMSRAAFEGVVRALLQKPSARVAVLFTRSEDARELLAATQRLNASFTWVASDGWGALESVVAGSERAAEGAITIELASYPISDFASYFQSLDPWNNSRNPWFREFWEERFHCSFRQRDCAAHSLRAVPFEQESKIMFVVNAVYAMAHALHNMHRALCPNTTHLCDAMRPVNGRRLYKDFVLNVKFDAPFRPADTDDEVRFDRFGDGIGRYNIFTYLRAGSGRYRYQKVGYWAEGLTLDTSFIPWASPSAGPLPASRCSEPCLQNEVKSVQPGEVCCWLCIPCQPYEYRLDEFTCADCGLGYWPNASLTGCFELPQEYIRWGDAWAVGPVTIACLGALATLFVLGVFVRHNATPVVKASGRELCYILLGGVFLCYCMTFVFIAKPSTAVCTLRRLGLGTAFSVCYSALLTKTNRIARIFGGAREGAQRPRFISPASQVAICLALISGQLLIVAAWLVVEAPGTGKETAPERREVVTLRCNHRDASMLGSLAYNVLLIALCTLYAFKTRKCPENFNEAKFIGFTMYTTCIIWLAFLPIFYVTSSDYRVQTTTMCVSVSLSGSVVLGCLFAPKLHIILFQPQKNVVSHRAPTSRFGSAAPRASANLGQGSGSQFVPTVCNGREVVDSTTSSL

[4] = Displacement of [3H]AMPA from AMPA receptor in rat cortical membrane; format: cell membranes
Method in brief: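 Rat brain membranes prepared per Ransom and Stec; native AMPA receptor affinity measured with 5 nM [3H]AMPA. Means of at least three to four independent experiments; values as pIC50 or pKi ± SEM.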

Glutamate NMDA receptor = test: Displacement of [3H]CGP39653 from NMDA receptor in rat cortical membrane; format: cell membranes
Method in brief: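 NMDA receptor affinity on rat brain membranes prepared per Ransom and Stec, radioligand 2 nM [3H]CGP39653. Means of at least three to four independent experiments; pIC50 or pKi ± SEM.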

[5] = Displacement of [3H]KA from KA receptor in rat cortical membrane; format: cell membranes
Method in brief: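 Native kainate receptor binding on rat brain membranes (Ransom and Stec preparation) using 5 nM [3H]KA. Means of at least three to four independent experiments, reported as pIC50 or pKi ± SEM.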

[6] = molecular target: T2, Metabotropic glutamate receptor 2; test: Antagonist activity at rat mGluR2 receptor expressed in CHO cells assessed as effect on intracellular cAMP level; format: functional, cell-based; method in brief: as §1
[7] = molecular target: Metabotropic glutamate receptor 2 (Rattus norvegicus) (UniProt P31421); test: as §2; format: functional, cell-based; method in brief: as §1
Sequence of Metabotropic glutamate receptor 2 (Rattus norvegicus) (P31421 19-872 limits assumed): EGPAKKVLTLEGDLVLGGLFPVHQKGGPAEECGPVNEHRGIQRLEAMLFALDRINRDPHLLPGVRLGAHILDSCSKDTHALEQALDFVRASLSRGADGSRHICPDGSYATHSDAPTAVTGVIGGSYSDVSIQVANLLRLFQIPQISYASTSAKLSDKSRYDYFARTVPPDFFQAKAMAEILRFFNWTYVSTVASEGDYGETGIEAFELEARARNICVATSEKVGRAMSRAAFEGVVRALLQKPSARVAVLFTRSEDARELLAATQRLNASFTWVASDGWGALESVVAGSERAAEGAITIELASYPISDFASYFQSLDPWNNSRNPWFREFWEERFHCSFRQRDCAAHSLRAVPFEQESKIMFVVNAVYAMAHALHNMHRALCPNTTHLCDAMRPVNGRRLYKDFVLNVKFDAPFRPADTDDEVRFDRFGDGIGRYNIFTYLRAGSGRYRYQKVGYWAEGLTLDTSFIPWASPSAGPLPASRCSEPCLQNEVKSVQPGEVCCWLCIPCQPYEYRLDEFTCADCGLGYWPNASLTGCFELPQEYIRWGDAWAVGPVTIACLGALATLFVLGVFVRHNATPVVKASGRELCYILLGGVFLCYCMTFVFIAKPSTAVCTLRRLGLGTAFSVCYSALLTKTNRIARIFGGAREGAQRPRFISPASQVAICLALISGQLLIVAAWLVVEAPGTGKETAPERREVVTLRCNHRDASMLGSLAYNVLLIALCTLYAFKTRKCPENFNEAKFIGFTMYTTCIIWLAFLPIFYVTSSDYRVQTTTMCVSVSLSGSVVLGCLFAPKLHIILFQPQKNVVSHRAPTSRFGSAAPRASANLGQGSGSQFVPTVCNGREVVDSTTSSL

[8] = molecular target: T1, Metabotropic glutamate receptor 1; test: Antagonist activity at rat mGluR1a receptor expressed in CHO cells assessed as effect on intracellular calcium level; format: functional, cell-based; method in brief: as §1

T1 sequence (P23385 whole entry): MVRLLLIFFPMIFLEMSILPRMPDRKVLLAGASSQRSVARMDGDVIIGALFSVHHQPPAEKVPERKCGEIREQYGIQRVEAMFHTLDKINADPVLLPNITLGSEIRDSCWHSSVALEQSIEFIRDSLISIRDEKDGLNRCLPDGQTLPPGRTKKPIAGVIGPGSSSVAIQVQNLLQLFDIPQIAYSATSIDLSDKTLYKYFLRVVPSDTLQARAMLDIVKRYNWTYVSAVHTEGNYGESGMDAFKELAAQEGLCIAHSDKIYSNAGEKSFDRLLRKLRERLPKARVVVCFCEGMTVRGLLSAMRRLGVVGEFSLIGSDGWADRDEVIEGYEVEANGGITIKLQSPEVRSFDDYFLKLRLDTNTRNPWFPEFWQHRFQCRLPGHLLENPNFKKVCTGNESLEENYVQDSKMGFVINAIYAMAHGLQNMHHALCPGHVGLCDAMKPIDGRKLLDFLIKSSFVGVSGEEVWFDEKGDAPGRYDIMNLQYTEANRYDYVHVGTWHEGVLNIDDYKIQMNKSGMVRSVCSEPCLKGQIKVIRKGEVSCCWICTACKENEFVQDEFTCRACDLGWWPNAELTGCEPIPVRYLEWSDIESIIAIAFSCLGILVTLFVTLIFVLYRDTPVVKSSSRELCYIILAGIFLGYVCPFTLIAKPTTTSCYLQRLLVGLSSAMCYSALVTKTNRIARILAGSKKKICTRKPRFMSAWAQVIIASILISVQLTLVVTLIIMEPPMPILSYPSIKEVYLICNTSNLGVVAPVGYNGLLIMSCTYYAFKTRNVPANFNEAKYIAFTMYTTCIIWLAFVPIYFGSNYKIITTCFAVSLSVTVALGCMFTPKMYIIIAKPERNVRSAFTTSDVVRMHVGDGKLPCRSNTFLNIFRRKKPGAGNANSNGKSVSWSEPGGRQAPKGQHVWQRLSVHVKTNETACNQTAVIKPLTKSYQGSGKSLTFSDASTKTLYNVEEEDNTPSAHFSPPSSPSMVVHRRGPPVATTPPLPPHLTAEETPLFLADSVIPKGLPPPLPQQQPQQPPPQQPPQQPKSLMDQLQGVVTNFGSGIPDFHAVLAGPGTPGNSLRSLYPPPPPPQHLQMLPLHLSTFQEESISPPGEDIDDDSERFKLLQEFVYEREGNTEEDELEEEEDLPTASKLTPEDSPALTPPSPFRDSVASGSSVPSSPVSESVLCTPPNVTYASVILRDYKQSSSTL

Row | Structure (SMILES) | EC50 [1] [µM] | EC50 [2] [µM] | EC50 ([3]; read-out: EC50) [µM] | IC50 [4] [µM] | Ki (Glutamate NMDA receptor) [µM] | IC50 [5] [µM] | Ki [6] [µM] | Log IC50 [5] | EC50 ([3]; read-out: Log EC50 (converted)) [µM] | Activity [7] [%] | Log Ki (Glutamate NMDA receptor) | Ki ([8]; read-out: Ki) [µM] | Ki ([8]; read-out: Log Ki (converted)) [µM]
1 | CCCCc1c(C(N)C(=O)O)cnn1O (racemic) | > 1000 | > 1000 | > 1000 | > 100 | > 100 | > 100 |  |  |  |  |  |  | 
2 | NC(C(=O)O)c1cnn(O)c1CC1CCCCC1 (racemic) | > 1000 | > 1000 |  | > 100 | > 100 | > 100 | 32 |  |  |  |  |  | 
3 | NC(C(=O)O)c1cnn(O)c1C(c1ccccc1)c1ccccc1 (racemic) | > 1000 | > 1000 | > 1000 | > 100 | > 100 | 47 |  | -4.33 |  |  |  |  | 
4 | CCCc1c(C(N)C(=O)O)cnn1O (racemic) | > 1000 | > 1000 | 72 | > 100 | > 100 | > 100 |  |  | 67.6 |  |  |  | 
5 | CCCCCc1c(C(N)C(=O)O)cnn1O (racemic) | > 1000 | > 1000 | > 1000 | > 100 | > 100 | > 100 |  |  |  |  |  |  | 
6 | NC(C(=O)O)c1cnn(O)c1Br (racemic) | > 1000 | > 1000 | 170 | > 100 | 25 | > 100 |  |  | 151 | 43 |  |  | 
7 | NC(C(=O)O)c1cnn(O)c1CC1CC1 (racemic) | > 1000 | > 1000 | > 1000 | > 100 | 35 | > 100 |  |  |  |  | -4.47 |  | 
8 | NC(C(=O)O)c1cnn(O)c1-c1ccccc1 (racemic) | > 1000 | > 1000 |  | > 100 | > 100 | > 100 | 180 |  |  |  |  |  | 
9 | CCc1c(C(N)C(=O)O)cnn1O (racemic) | > 1000 | > 1000 | 57 | > 100 | 32 | > 100 |  |  |  |  |  |  | 
10 | NC(C(=O)O)c1cnn(O)c1CCc1ccccc1 (racemic) |  | > 1000 | > 1000 | > 100 | > 100 | > 100 |  |  |  |  |  | 230 | 195
11 | NC(C(=O)O)c1cnn(O)c1CCCc1ccccc1 (racemic) |  | > 1000 |  | > 100 | 54 | > 100 | 67 |  |  |  |  | 260 | 
12 | NC(C(=O)O)c1cnn(O)c1Cc1ccccc1 (racemic) | > 1000 | > 1000 |  | > 100 | 67 | > 100 | 120 |  |  |  |  |  | 
